For data set [1], the system named is 4T1. The data set is described as follows: Antitumor activity against mouse 4T1 cells implanted in BALB/c mouse assessed as decrease in lung MMP2 expression level at 5.7 mg/kg,iv administrated once per week for 4 weeks in presence of MDA-205 by western blot assay. The data set is classed as functional, organism-based. Summed up: (§1)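 4T1 cells injected into mammary fat pads of BALB/c mice. Saline vehicle or test article given iv once weekly for 4 weeks. Spleen, lung and tumor lysates immunoblotted for MMP2/MMP9 with β-actin as loading control. Bands averaged over five mice per group, representative of two independent experiments.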

For data set [2], the system named is 4T1. The experiment in a line: Antitumor activity against mouse 4T1 cells implanted in BALB/c mouse assessed as decrease in serum IL-6 level at 5.7 mg/kg,iv administrated once per week for 4 weeks by ELISA. In kind it is functional, organism-based. In general terms: In an ELISA, binding on a coated surface is turned into a signal by an enzyme label.
Data set [3] can be described thus: Toxicity in BALB/c mouse injected with mouse 4T1 cells assessed as body weight loss at 5.7 mg/kg,iv in presence of compound 6 administrated once per week for 4 weeks. In kind it is organism-based. Conditions: in vivo, 672 h.
Data set [4] deals with 4T1. The experiment in a line: Antitumor activity against mouse 4T1 cells implanted in BALB/c mouse assessed as decrease in lung metastasis at 5.7 mg/kg,iv administrated once per week for 4 weeks in presence of compound 5b by H and E staining based assay. In kind it is functional, organism-based. Summed up: (§2)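 BALB/c mice bearing orthotopic mammary fat pad 4T1 tumors, dosed iv weekly for 4 weeks with saline vehicle as control. Lung sections stained with hematoxylin and eosin and examined by light microscopy at 40× for metastasis, inflammatory infiltration and alveolar wall thickening.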

Data set [5] concerns 4T1. The data set is described as follows: Antitumor activity against mouse 4T1 cells xenografted with BALB/c mouse assessed as inhibition of tumor growth at 5.7 mg/kg,iv in presence of compound 6 administrated once per week for 4 weeks. In kind it is functional. The settings on record: 4T1, 672 h. Summed up:
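4T1 cells injected into mammary fat pads of BALB/c mice. Dosing iv once per week for 4 weeks, saline vehicle; single-agent arms were given alone or with the peptide component (5b or 6). Endpoints were body weight, tumour volume, tumour weight, lung metastatic nodule count and lung metastasis score. Mean ± SEM, n = 10; ANOVA and Student's t test.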

Data set [6] deals with 4T1. The data set is described as follows: Antitumor activity against mouse 4T1 cells implanted in BALB/c mouse assessed as decrease in tumor MMP2 expression level at 5.7 mg/kg,iv administrated once per week for 4 weeks in presence of MDA-205 by western blot assay. In kind it is functional, organism-based. Summed up: as §1
Data set [7] concerns 4T1. The experiment in a line: Antitumor activity against mouse 4T1 cells implanted in BALB/c mouse assessed as decrease in lung injury at 5.7 mg/kg,iv administrated once per week for 4 weeks in presence of compound 5b by H and E staining based assay. In kind it is functional, organism-based. A digest of the protocol:
as §2

Data set [8] in a line: AUC (0-infinity) in Beagle dog at 2 mg/kg,iv measured upto 24 hrs. The data set is classed as ADME, organism-based, Canis lupus familiaris. The settings on record: in vivo. Set-up: dose 2 mg/kg, time < 24 hrs, route iv. Summed up:
(§3)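 Single iv dose: rats 2, 4 or 8 mg/kg by intravenous injection; Beagle dogs 1, 2 or 4 mg/kg by intravenous infusion. Plasma concentration–time data were analysed by sex and pooled. Reported parameters: Cmax, Tmax, AUC0−t, AUC0−∞, MRT0−∞, t1/2, CL, Vss, given as mean ± SD.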

Data set [9] is described as follows: Drug concentration in plasma of Beagle dog assessed as docetaxel concentration at 1 to 4 mg/kg,iv measured upto 24 hrs. In kind it is ADME, organism-based, Canis lupus familiaris. The settings on record: in vivo, dose 1-4 mg/kg. A digest of the protocol:
(§4)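 Beagle dogs were given a single iv infusion at 1, 2 or 4 mg/kg. Plasma parent drug and released docetaxel were followed over time. Cmax, Tmax, AUC, MRT, t1/2, CL and Vss were reported by sex and for all dogs combined.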

Data set [10] can be described thus: Tmax in male Beagle dog at 2 mg/kg,iv measured upto 24 hrs. The data set is classed as ADME, organism-based, Canis lupus familiaris. Conditions: in vivo.
Data set [11] is described as follows: AUC (0-infinity) in female Beagle dog at 1 mg/kg,iv measured upto 24 hrs. In kind it is ADME, organism-based, Canis lupus familiaris. Further details: dose 1 mg/kg, time < 24 hrs, route iv. The settings on record: in vivo. A digest of the protocol: as §3
Data set [12] in a line: Cmax in male Beagle dog at 2 mg/kg,iv measured upto 24 hrs. Conditions: in vivo. The data set is classed as ADME, organism-based, Canis lupus familiaris. Further details: dose 2 mg/kg, time < 24 hrs, route iv. A digest of the protocol: as §4
Data set [13] can be described thus: Clearance in male Beagle dog at 2 mg/kg,iv measured upto 24 hrs. Conditions: in vivo. In kind it is ADME, organism-based, Canis lupus familiaris. A digest of the protocol: as §4
Data set [14] in a line: Tmax in male rat at 4 mg/kg,iv measured upto 24 hrs. In kind it is ADME, organism-based. Conditions: in vivo.
The nature of data set [15]: Drug metabolism in rat hepatocytes assessed as docetaxel metabolite formation at 20 uM incubated for 180 mins. In kind it is ADME, cell-based, Hepatocyte. The settings on record: 3 h.
Data set [16] can be described thus: Tmax in male rat at 8 mg/kg,iv measured upto 24 hrs. The data set is classed as ADME, organism-based. The settings on record: in vivo.
Data set [17] can be described thus: Stability in monkey plasma assessed as compound remaining at 40 uM incubated for 6 hrs. The data set is classed as ADME, cell-free, Macaca mulatta. The settings on record: rhesus monkey.
Data set [18] can be described thus: Drug concentration in rat plasma at 4 mg/kg,iv measured after 24 hrs. In kind it is ADME, organism-based. Conditions: in vivo. A digest of the protocol: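 Rats received 4 mg/kg iv. Parent drug and released docetaxel were assayed in tissues and plasma from the first sampling at 0.25 h to 24 h. The lower limit of quantitation was 200 ng/g.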
Data set [19] is described as follows: AUC (0-infinity) in male rat at 2 mg/kg,iv measured upto 24 hrs. In kind it is ADME, organism-based. Further details: dose 2 mg/kg, time < 24 hrs, route iv. Conditions: in vivo. Summed up: as §3
Data set [20] concerns 4T1. The experiment in a line: Antitumor activity against mouse 4T1 cells implanted in BALB/c mouse assessed as increase in tumor NOD1 expression level at 5 to 20 mg/kg,iv administrated once per week for 4 weeks by western blot assay. The data set is classed as functional, organism-based. Conditions: dose 5-20 mg/kg. A digest of the protocol:
(§5)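 4T1 fat-pad model in BALB/c mice, iv once weekly for 4 weeks; MMP9, MMP2 and NOD1 in spleen, lung and tumour by western blot, β-actin loading control; bands averaged over five mice per group, representative of two independent experiments.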
On the technique in general: Immunoblotting shows a protein as a band on a membrane.

A short description of data set [21]: AUC (0-t) in male rat at 2 mg/kg,iv measured upto 24 hrs. The data set is classed as ADME, organism-based. Set-up: time < 24 hrs, dose 2 mg/kg, route iv. The settings on record: in vivo. A digest of the protocol: as §3
Data set [22] in a line: Toxicity in Beagle dog assessed as effect on gastrointestinal tract at 3 to 18 mg/kg,iv measured upto 24 hrs. The data set is classed as organism-based, Canis lupus familiaris. The settings on record: in vivo, dose 3-18 mg/kg.
Data set [23] can be described thus: Half life in male rat at 4 mg/kg,iv measured upto 24 hrs. In kind it is ADME, organism-based. The settings on record: in vivo.
In data set [24] the test system is 4T1. The data set is described as follows: Antitumor activity against mouse 4T1 cells implanted in BALB/c mouse assessed as decrease in PROK2 mRNA expression in lung at 20 mg/kg,iv administrated qd for 2 days by qRT-PCR analysis. In kind it is functional, organism-based. Conditions: time 2.0 day. A digest of the protocol:
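Day 19 after 4T1 implantation, mice randomised into five groups; iv vehicle or 20 mg/kg plus ip C12-iE-DAP (50 μg/mouse) and MDP (100 μg/mouse) once daily for 2 days; killed after 48 h; lung mRNA for MMP8, MMP9, PROK2, S100A8, S100A9 and IL-1β by qPCR; mean ± SEM.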

Data set [25] concerns 4T1. The data set is described as follows: Antitumor activity against mouse 4T1 cells implanted in BALB/c mouse assessed as decrease in spleen MDSC cells at 20 mg/kg,iv measured after 28 days (reference value: 38%). The data set is classed as functional. Further details: scale not given: the % may be the effect or the level left. The settings on record: time 28 day.
The test system of data set [26] is 4T1. The data set is described as follows: Antitumor activity against mouse 4T1 cells implanted in BALB/c mouse assessed as decrease in spleen MMP9 expression level at 5 to 20 mg/kg,iv administrated once per week for 4 weeks by western blot assay. In kind it is functional, organism-based. The settings on record: dose 5-20 mg/kg. Summed up: as §5
Data set [27] can be described thus: Volume of distribution at steady state in female Beagle dog at 2 mg/kg,iv measured upto 24 hrs. In kind it is ADME, organism-based, Canis lupus familiaris. The settings on record: in vivo, read-out: Vdss.
A short description of data set [28]: Clearance in male Beagle dog at 4 mg/kg,iv measured upto 24 hrs. The data set is classed as ADME, organism-based, Canis lupus familiaris. Conditions: in vivo. A digest of the protocol:
as §4

Data set [29] is described as follows: Half life in male rat at 2 mg/kg,iv measured upto 24 hrs. The data set is classed as ADME, organism-based. The settings on record: in vivo.
Data set [30] is described as follows: Half life in female Beagle dog at 4 mg/kg,iv measured upto 24 hrs. Conditions: in vivo. In kind it is ADME, organism-based, Canis lupus familiaris.
Data set [31] in a line: Drug metabolism in rat bile assessed as metabolite MDA-205 formation at 4 mg/kg,iv measured after 24 hrs. In kind it is ADME, organism-based. Conditions: in vivo.
Data set [32] can be described thus: Half life in mouse plasma implanted with mouse 4T1 cells at 10 mg/kg,iv measured upto 72 hrs. The data set is classed as ADME, organism-based.

Each structure is given as a SMILES string. Active and inactive are the calls of the source. The calls are words filed in the database; no cut-off is given here.

By inhibition in vivo is commonly meant the relative decrease from the control value, in per cent. One may read the AUC(0-inf) as the area under the concentration-time curve extrapolated to infinity. For orientation: Tmax means the time at which the peak concentration occurs. Usually Cmax stands for the highest concentration seen after dosing. As usually defined, the clearance is the volume of plasma or blood freed of the substance per unit of time. A word on the AUC(0-t): it is exposure summed from dosing to a finite time, without extrapolation to infinity. By half-life is commonly meant the time in which the quantity being followed falls by half.

As for `CC(=O)O[C@@]12CO[C@@H]1C[C@H](O)[C@@]1(C)C(=O)[C@H](O)C3=C(C)[C@@H](OC(=O)[C@H](O)[C@@H](NC(=O)OC(C)(C)C)c4ccccc4)C[C@@](O)([C@@H](OC(=O)c4ccccc4)[C@H]21)C3(C)C` [DOCETAXEL ANHYDROUS], the result in the data set with 4T1 [1] and in the data set with 4T1 [6] was inactive. Besides, the result in the data set on 4T1 [2], in the data set with 4T1 [4] and in the data set on 4T1 [7] was Active. The Activity result in data set [3] is given as “Non-Toxic”. The inhibition in vivo at 5.7 mg/kg with 4T1 [5] turned out to be 15.4%.
Consider `CC(=O)O[C@@]12CO[C@@H]1C[C@H](O)[C@@]1(C)C(=O)[C@H](O)C3=C(C)[C@@H](OC(=O)[C@H](OC(=O)CCC(=O)NCCCC[C@H](NC(=O)CC[C@@H](NC(=O)[C@H](C)NC(=O)/C=C/c4ccc(F)cc4Cl)C(N)=O)C(=O)O)[C@@H](NC(=O)OC(C)(C)C)c4ccccc4)C[C@@](O)([C@@H](OC(=O)c4ccccc4)[C@H]21)C3(C)C`, for which the total exposure AUC(0-inf) was 5950 ng·h/mL in [8], 1640 ng·h/mL in [11] and 6120 ng·h/mL in [19]. Also, the Drug uptake amounted to 0.23% in data set [9] and 1% in data set [18]. The Tmax is 30 min in [10], 4.98 min in data set [14] and 4.98 min in data set [16]. This compound came in with a Cmax in [12] of 10800 ng/mL. For the same compound, the clearance was determined as 7.13 mL/min/kg in data set [13] and 4.56 mL/min/kg in [28]. The Drug metabolism entry in data set [15] and in [31] was “Metabolite_Detected” throughout. In data set [17], the Stability entry was “Stable”. For the same compound, the outcome with 4T1 [20] was inactive. The compound also had an AUC(0-t) at 24 h in [21] of 6090 ng·h/mL. Also, the Activity result in data set [22] is given as “Toxic”; in the data set on 4T1 [25], 10.1%. The half-life in [23] was 10.7 min; in data set [29], 9 min; in data set [30], 33.8 min; in data set [32], 41.4 min. The result in the data set with 4T1 [24] and in the data set with 4T1 [26] was Active. Moreover, the Vd in data set [27] is 0.077 L/kg.

(Values after ChEMBL document CHEMBL5252546, “Salutaxel, a Conjugate of Docetaxel and a Muramyl Dipeptide (MDP) Analogue, Acts as Multifunctional Prodrug That Inhibits Tumor Growth and Metastasis” (J Med Chem, 2018).)
